# Screening data deposited in PubChem by several laboratories.
# miR122 inh = blocks miR-122 activity in Huh7 sensor cells | AID 602342 | activation (reporter increase), % at 12.5 µM | actives 0.3% (n = 340,000) | Huh7 miR-122 Renilla luciferase sensor, 48 h; neutral wells = 0, positive control = 100;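 active means mean replicate activation score at least 90 and every replicate individually at or above 90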;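 further: higher luciferase means less miR-122 activity so hits act as miR-122 inhibitors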
# NR2E3 ag-1 = activates human photoreceptor nuclear receptor NR2E3; GST-NR2E3/biotin-RetCOR TR-FRET, 1536-well; inhibition of corepressor binding, % at 4.78 µM; actives 0.12% (n = 320,000);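 active means percent inhibition above the cutoff of mean plus 3 SD of all tested compounds, set per screening campaign, cut at about 20% in these data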;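 further: 0% = DMSO wells and 100% = biotin wells as full block of FRET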
# Target sequence (Q9Y5X4 whole entry, looked up): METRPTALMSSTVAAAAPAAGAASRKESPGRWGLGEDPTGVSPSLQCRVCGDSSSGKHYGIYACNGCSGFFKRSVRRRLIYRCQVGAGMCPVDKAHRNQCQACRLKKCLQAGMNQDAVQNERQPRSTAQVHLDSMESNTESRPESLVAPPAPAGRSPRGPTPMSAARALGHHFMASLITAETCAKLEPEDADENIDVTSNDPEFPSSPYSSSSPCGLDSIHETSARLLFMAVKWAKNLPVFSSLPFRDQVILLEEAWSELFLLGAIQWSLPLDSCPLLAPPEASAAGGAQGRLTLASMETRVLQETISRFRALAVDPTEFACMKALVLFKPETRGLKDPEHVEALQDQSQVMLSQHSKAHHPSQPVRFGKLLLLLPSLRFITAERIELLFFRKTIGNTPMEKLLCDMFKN
#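 Material: NR2E3–RetCOR corepressor complex / Amount: 1.35 nM GST-NR2E3 / Medium: Tris pH 7.5 / Compound: single nominal compound dose of 4.8 µM / Incubation: 5 h at 4 °C / Technique: TR-FRET, Eu(K)-anti-GST donor, streptavidin-D2 acceptor, ex 340, em 617/671 nm / Read-out basis: percent loss of FRET ratio relative to control wells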
# FGF22 binding = shifts melting point of recombinant human FGF22; Q9HCT0; recombinant FGF22 thermal shift, SYPRO orange fluorescence; percent of sucrose octasulfate shift, DMSO zero; activity (Tm shift, normalised), % at 9.99 µM; actives 1.5% (n = 340,000);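 active means mean Tm shift, scaled 0 neutral to 100 positive control, at about 1.3% or above, every replicate too, limit read from the data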
# Target sequence (Q9HCT0 whole entry, looked up): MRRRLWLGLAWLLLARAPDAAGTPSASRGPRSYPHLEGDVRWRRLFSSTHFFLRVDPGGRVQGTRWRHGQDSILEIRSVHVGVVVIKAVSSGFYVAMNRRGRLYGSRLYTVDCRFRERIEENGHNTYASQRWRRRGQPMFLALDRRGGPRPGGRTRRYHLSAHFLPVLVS
# NR2E3 ag-2 = activates human NR2E3 receptor. Q9Y5X4. CHO-S Gal4-NCOR/VP16-NR2E3 two-hybrid, luciferase. inhibition of corepressor binding, % at 3.98 µM. actives 0.35% (n = 360,000). AID 602229;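 active means inhibition above the mean of all tested compounds plus 3 SD, cut at about 70% in these data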;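 further: 0% = DMSO with NR2E3 transfected cells and 100% = cells lacking NR2E3 construct; higher means lower luciferase signal from less NR2E3 corepressor binding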
# Jurkat NFkB inh = lowers PMA/ionomycin-induced NF-kB signal in Jurkat cells | inhibition, % at 4 µM | AID 435003 | PMA/ionomycin-induced NF-kB luciferase reporter, luminescence | actives 0.53% (n = 330,000); in the data active means inhibition above about 50%
# 697 NFkB inh = lowers PMA/ionomycin-induced NF-kB signal in 697 B cells; 697 B-cell NF-kB luciferase reporter, 16 h; inhibition, % at 4 µM; actives 0.33% (n = 330,000); AID 435022; in the data active means inhibition above about 35%
# NR2E3 ag conf = confirmation of human NR2E3 agonists; shares compounds with NR2E3 ag-2; CHO-S mammalian two-hybrid NR2E3-NCOR, luciferase luminescence; inhibition, % at 3.98 µM; actives 51% (n = 2,300); AID 624378;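 active means average inhibition above a cutoff equal to the mean inhibition of all tested compounds plus one SD, cut at about 70% in these data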;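 further: 0% = DMSO in NR2E3 cells and 100% = DMSO in cells lacking NR2E3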
# VP16 counter = GAL4-VP16 reporter inhibition in NR2E3 agonist counterscreen. shares compounds with NR2E3 ag-2. CHO-S GAL4-VP16 luciferase reporter, luminescence. inhibition, % at 3.98 µM. actives 29% (n = 2,300). AID 624379;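 active means mean inhibition above a cutoff equal to the average over all tested compounds plus one standard deviation, cut at about 70% in these data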;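 further: luciferase from a UAS reporter driven by GAL4-VP16 transactivation; 0% = DMSO with VP16-transfected cells and 100% = DMSO with cells lacking VP16; higher means less reporter light so more repression of VP16 activity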
# An asterisk follows results filed as active; . = no result given; [ ] = another dose, or the depositor's remark. A selection: hits, their analogues and other compounds. The true share with any hit is near 2.2%.
SMILES,miR122 inh,NR2E3 ag-1,FGF22 binding,NR2E3 ag-2,Jurkat NFkB inh,697 NFkB inh,NR2E3 ag conf,VP16 counter
Cc1ccccc1S(=O)(=O)N(C)C[C@@H]1OCc2cn(nn2)CCCC(=O)N([C@@H](C)CO)C[C@@H]1C,4[16.7 µM],.,0,.,.,.,.,.
COc1ccccc1N1CCN(C(=O)C2CCCN(S(=O)(=O)c3ccc4c(c3)oc(=O)n4C)C2)CC1 (centres undefined),-6,1,0,85*,23,-35,66,50
COc1cc2nc(=S)n3[nH]c(CCn4nc(C)cc4C)nc3c2cc1OC,-4,-1,.,85*,-1,20,9,-14
CC(C)OC(=O)C1C(=O)CC(C)(O)C(C(=O)OC(C)C)C1c1cccc([N+](=O)[O-])c1 (centres undefined),.,3,0,-24,14,6,.,.
Cn1c(CNC(=O)c2ccco2)nnc1SCC(=O)Nc1cccc(F)c1,3,-1,0,-4,-4,-9,.,.
Cc1ccc(S(=O)(=O)N2[C@@H](c3ccc(Cl)cc3)C(C(=O)O)=CC[C@H]2c2ccc(C(C)C)cc2)cc1,.,1,0,70,8,14,87*,48
C[C@H](CO)N1C[C@H](C)[C@H](CN(C)Cc2ccc(C(=O)Nc3ccccc3N)cc2)Oc2ccc(NS(=O)(=O)c3ccc(F)cc3)cc2C1=O,54[16.7 µM],.,0,.,.,.,.,.
CN(C)S(=O)(=O)Oc1cccc(C(=O)Nc2ccc(Cl)cc2)c1,1,1,.,60,-21,-38,30,7
Cc1noc(C)c1NC(=O)Nc1ccc2c(c1)CC(=O)N([C@H](C)CO)C[C@H](C)[C@@H](CN(C)Cc1ccc(-c3ccccc3)cc1)O2,-2[16.7 µM],.,-1,.,.,.,.,.
Cc1cccc(C(=O)N[C@H](C(=O)Nc2ncc(C)s2)C(C)C)c1,.,1,0,85*,5,-30,98*,23
Cc1ccc(N2CC(C(=O)Nc3nccs3)CC2=O)cc1Cl (centres undefined),96*,2,.,48,14,12,59,21
COC(=O)Cc1[nH]n(-c2nc3ccccc3s2)c(=O)c1C(C)=Nc1ccc(Cl)cc1,.,1,0,-17,12,-3,.,.
C[C@@H]1CN([C@H](C)CO)C(=O)c2cc(NC(=O)Cc3ccccc3)ccc2O[C@@H]1CN(C)Cc1ccc(C(=O)O)cc1,-13[16.7 µM],.,0,.,.,.,.,.
O=C(O)c1ccc(-c2noc(-c3cccc(F)c3)n2)cc1,.,-2,0,-99,-54,-125,.,.
O=C(C[C@@H]1C=C[C@H](NC(=O)Nc2cc(F)ccc2F)[C@H](CO)O1)NCc1ccncn1,.,.,0,.,.,.,.,.
O=C(N[C@@H]1C=C[C@@H](CC(=O)N2CCCCC2)O[C@H]1CO)c1ccc2c(c1)OCO2,.,.,0,.,.,.,.,.
C[C@@H]1CN([C@H](C)CO)C(=O)c2cccc(NC(=O)Nc3ccccc3)c2O[C@H]1CN(C)CC1CCCCC1,43[16.7 µM],.,-1,.,.,.,.,.
CCOC(=O)c1ccc(S(=O)(=O)NC2CCC(C)CC2)cc1 (centres undefined),29,0,0,70,16,-27,51,51
COCc1ccc(C(=O)NC2CCCc3c2cnn3-c2cc(C)cc(C)c2)s1 (centres undefined),1,.,0,60,2,-17,49,55
COc1ccc(N2CCN(C(=S)Nc3ccccc3)CC2)cc1,-6,5,0,-23,-19,-9,.,.
C[C@@H]1CN([C@@H](C)CO)C(=O)c2cc(NC(=O)C3CCCCC3)ccc2O[C@@H]1CN(C)CC1CCCCC1,33[16.7 µM],.,0,.,.,.,.,.
Cc1ccc(NS(=O)(=O)c2ccc(-n3cccn3)cc2)cc1C,65,4,0,57,8,-12,59,52
CC(C)Cc1nnc(NC(=O)c2ccc(N3CCCC3=O)cc2)s1,-2,5,.,-3,-11,-17,.,.
CC1Cc2cc(S(=O)(=O)N3CCN(c4ccc(Cl)cc4)CC3)ccc2N1C(=O)C1CC1 (centres undefined),5,1,0,14,29,-17,.,.
Cc1ccccc1-c1cnc2c(c1)C(=O)N([C@H](C)CO)C[C@H](C)[C@@H](CN(C)C(=O)c1ccc(F)cc1)O2,.,.,0,.,.,.,.,.
SMILES,miR122 inh,NR2E3 ag-1,FGF22 binding,NR2E3 ag-2,Jurkat NFkB inh,697 NFkB inh,NR2E3 ag conf,VP16 counter
CCc1nnc(NS(=O)(=O)c2ccc(NC(=O)c3ccccc3)cc2)s1,18,-1,0,-6,8,8,.,.
COc1cc(/C=N/Nc2ncc(C(F)(F)F)cc2Cl)cc(OC)c1O,-3,-3,.,0,21,-23,.,.
COc1cnc(-c2ccccn2)nc1Sc1ccccc1Cl,-39,-5,.,91*,-8,-9,90*,25
COc1ccc(OCCNS(=O)(=O)c2ccc3oc4ccccc4c3c2)cc1,2,-5,.,59,8,14,.,.
C#CCOc1ccc(/C=N/NC(=O)c2cccnc2)cc1OCC,1,2,0,-34,2,6,.,.
CN1c2ccccc2C(O)=C(C(=S)Nc2ccc(F)c(Cl)c2)S1(=O)=O,-4,-3,.,49,-10,13,88*,59
CCOC(=O)C1=C[C@@H](C2CCCCC2)N(S(=O)(=O)c2ccc([N+](=O)[O-])cc2)[C@H]1c1ccccc1,29,.,0,74*,.,.,52,43
Cc1nc2ccc(S(=O)(=O)Nc3cccc(-c4nc5cccnc5s4)c3)cc2s1,0,6,0,71*,-17,-8,76*,45
O=C(c1csc2ccccc12)N1CCN(c2ccc(Cl)c(Cl)c2)CC1,0,2,.,57,0,10,81*,61
Cc1noc(C)c1S(=O)(=O)N(C)C[C@H]1Oc2ccc(NC(=O)NC3CCCCC3)cc2CC(=O)N([C@@H](C)CO)C[C@H]1C,1[16.7 µM],.,0,.,.,.,.,.
O=C(Cc1cccc2ccccc12)NCC(=O)N1CCN(Cc2cccc(C(F)(F)F)c2)CC1,-12,3,0,59,9,-20,50,42
COCC(=O)Oc1cc(-c2ccc(C)cc2C)c(OC(=O)COC)c(-c2ccc(C)cc2C)c1,.,.,0,69,.,.,24,8
Cn1ncc(Cl)c1C(=O)N1CCN(c2ccc(Cl)c(Cl)c2)CC1,-13,1,0,103*,0,-17,95*,86*
C[C@H](CO)N1C[C@H](C)[C@@H](CN(C)S(=O)(=O)c2cccs2)OCCCC[C@H](C)Oc2ccc(NS(=O)(=O)c3ccc(Cl)cc3)cc2C1=O,5[16.7 µM],.,-1,.,.,.,.,.
Cc1ccc(-n2cccc2/C=C2/C(=N)N3C(=NC2=O)SN=C3S(C)(=O)=O)cc1Cl,-3,2,.,24,.,.,.,.
Cc1ccc(NC(=O)C(c2ccccc2)N(C)C)cc1Cl (centres undefined),.,3,.,-2,3,16,.,.
